{"data": "Results from different studies", "target": "Phosphatidylinositol 3-kinase catalytic subunit type 3 (PIK3C3, Homo sapiens, UniProt Q8NEB9)", "note": "Each line is one published result; the experiments were not run side by side."}
{"SMILES": "CN(C)c1nccc(-c2cnn3ncccc23)n1", "test": "binding", "setting": "1 µM", "remaining binding [%]": 100}
{"SMILES": "O=C(NC[C@@H]1[C@H]2CN(C(=O)OCc3cc(C(F)(F)F)cc(C(F)(F)F)c3)C[C@@H]12)c1ccc2[nH]nnc2c1", "test": "cell-free assay, competition with immobilised ligand", "setting": "1 µM", "remaining binding [%]": 72}
{"SMILES": "N[C@@H]1CCN(c2nccc(-c3cnn4ncccc34)n2)C1", "test": "binding", "setting": "1 µM", "remaining binding [%]": 83}
{"SMILES": "FC(F)(F)Oc1cccc(-c2cnc3ccc(-c4ccncc4)nn23)c1", "test": "cell-free assay, competition with immobilised ligand", "setting": "5 µM", "remaining binding [%]": 34}
{"SMILES": "O=C(N[C@H]1CCCCC/C=C\\C2C[C@@]2(C(=O)O)NC(=O)[C@@H]2C[C@@H](Oc3ccncc3)CN2C1=O)OC1CCCC1 (some centres unmarked)", "test": "cell-free assay, competition with immobilised ligand", "setting": "1 µM", "remaining binding [%]": 100}
{"SMILES": "O=C(c1ccc(Nc2ncc(Cl)c(-c3ccc(Cl)s3)n2)cc1)N1CCC(N2CCCC2)CC1", "test": "binding, competition with immobilised ligand", "setting": "1 µM", "remaining binding [%]": 54}
{"SMILES": "Nc1c(C(=O)NCc2ccc(C(=O)NCCCC3CCCCC3)cc2)cnn1-c1ccccc1", "test": "cell-free assay, competition with immobilised ligand", "setting": "0.1 µM", "remaining binding [%]": 99}
{"SMILES": "O=C(NCCCN1CCOCC1)c1ccc(Nc2nccc(-c3cc4ccccc4s3)n2)cc1", "test": "binding, competition with immobilised ligand", "setting": "1 µM", "remaining binding [%]": 0.6}
{"SMILES": "C=CC(=O)N1CCC(C(=O)NCC(=O)N2CCN(c3nc(-c4cnc(N)nc4C(F)F)nc(N4CCOCC4)n3)CC2)CC1", "test": "binding, competition with immobilised ligand", "setting": "1 µM", "remaining binding [%]": 4.5}
{"SMILES": "O=C(NCC1CCOCC1)c1n[nH]cc1NC(=O)c1c(F)cccc1F", "test": "binding, competition with immobilised ligand", "setting": "1 µM", "remaining binding [%]": 97}
{"SMILES": "Nc1ncc2c(n1)-c1c([nH]c3ccc(C#CC4CC4)cc13)CCCC2", "test": "binding, competition with immobilised ligand", "setting": "1 µM", "remaining binding [%]": 93}
{"SMILES": "O=S(=O)(NC1CCC(c2cc(F)ccc2F)(S(=O)(=O)c2ccc(Cl)cc2)CC1)C(F)(F)F (centres unmarked)", "test": "cell-free assay, competition with immobilised ligand", "setting": "1 µM", "remaining binding [%]": 100}
{"SMILES": "c1cnn2ncc(-c3ccnc(N4CCC45COC5)n3)c2c1", "test": "binding", "setting": "1 µM", "remaining binding [%]": 48}
{"SMILES": "COc1cnc(Nc2cccc(S(N)(=O)=O)c2)nc1N1CCN(c2ccccc2)CC1", "test": "binding, competition with immobilised ligand", "setting": "1 µM", "remaining binding [%]": 76}
{"SMILES": "CC1CCCN1c1nccc(-c2cnn3ncccc23)n1 (centres unmarked)", "test": "binding", "setting": "1 µM", "remaining binding [%]": 100}
{"SMILES": "O=C(O)c1cc(-c2ccc(C3CCNCC3)cc2)c2ccc(-c3ccc(C(F)(F)F)cc3)cc2c1", "test": "cell-free assay, competition with immobilised ligand", "setting": "1 µM", "remaining binding [%]": 100}
{"SMILES": "CN(CCCC(F)(F)F)c1nccc(-c2cnn3ncccc23)n1", "test": "binding", "setting": "1 µM", "remaining binding [%]": 100}
{"SMILES": "CO[C@@H](C)c1c(Nc2ccc([C@H](N(C)C(=O)C3CCS(=O)(=O)CC3)C(F)(F)F)cc2)cnc2cc(Cl)nn12", "test": "cell-free assay, competition with immobilised ligand", "setting": "1 µM", "remaining binding [%]": 100}
{"SMILES": "C[C@H]1CCN(c2nccc(-c3cnn4ncccc34)n2)C1", "test": "binding", "setting": "1 µM", "remaining binding [%]": 86}
{"SMILES": "O=C(c1ccc(Nc2ncc(Cl)c(-c3cc4ccccc4s3)n2)cc1)N1CCC(N2CCCC2)CC1", "test": "binding, competition with immobilised ligand", "setting": "1 µM", "remaining binding [%]": 53}
